Laboratory results reported in ChEMBL document CHEMBL3352233, “N-[6-(4-butanoyl-5-methyl-1H-pyrazol-1-yl)pyridazin-3-yl]-5-chloro-1-[2-(4-methylpiperazin-1-yl)-2-oxoethyl]-1H-indole-3-carboxamide (SAR216471), a novel intravenous and oral, reversible, and directly acting P2Y12 antagonist” (J Med Chem, 2014).
One block for each compound: values may come before it. Activity calls are given as the source filed them. The rule behind the calls is not given here.

Assays:
[1] = tested on: Salmonella typhimurium; assay: Mutagenicity in Salmonella typhimurium by Ames II test in absence of liver S9 fraction; assay type: toxicity, organism-based; settings: salmonella enterica subsp. enterica serovar typhimurium
[2] = tested on: Salmonella typhimurium; assay: Mutagenicity in Salmonella typhimurium by Ames II test in presence of liver S9 fraction; assay type: toxicity, organism-based; settings: salmonella enterica subsp. enterica serovar typhimurium
[3] = Permeability across human Caco2 cells; assay type: ADME, cell-based; settings: for permeability: Caco-2; for Papp: Caco-2, read-out: permeability
Procedure, shortened: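 Permeation is measured across a Caco2 cell monolayer and reported in 10⁻⁷ cm·s⁻¹.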

[4] = tested on: Liver microsome; assay: (§1) Metabolic stability in rat liver microsomes assessed as compound metabolism after 20 mins incubation in presence of 1 mM NADPH; assay type: ADME; settings: microsomes, 20 min
Procedure, shortened: (§2)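 Hepatic microsomal fractions are incubated with compound for 20 min with 1 mM NADPH. Result is reported as % metabolized, i.e. 100 minus % unchanged compound.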

[5] = tested on: Rattus norvegicus; assay: Ex vivo inhibition of platelet aggregation in Sprague-Dawley rat at 10 mg/kg, po after 6 hrs; assay type: functional
Procedure, shortened: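 Time-course study in Sprague−Dawley rats after a 10 mg/kg oral dose in glucose/Cremophor/glycofurol vehicle. Aortic citrated blood is sampled at intervals over the hours after dosing. PRP is prepared at 300g for 5 min. ADP-induced aggregation is measured as the 6-min absorbance AUC and reported as % inhibition.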

[6] = molecular target: P2Y purinoceptor 12 (Homo sapiens, UniProt Q9H244); assay: Displacement of [33P]2MeS-ADP from P2Y12 receptor (unknown origin) transfected in CHO cells after 30 mins by scintillation counting analysis; assay type: cell-based
Procedure, shortened: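 P2Y12-expressing CHO cells (35 × 10³/sample) in PBS with 1 mM EDTA and 0.2% BSA are exposed to compound for 30 min. [³³P]2-MeS-ADP (0.16 nM) is then added for 15 min at 20 °C, in triplicate. Filtration separates free from bound ligand, followed by scintillation counting. Nonspecific binding uses 1 mM unlabeled ADP. IC50 comes from a four-parameter logistic fit with asymptotes fixed at 0 and 100. n = 2.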

[7] = tested on: Liver microsome; assay: (§3) Metabolic stability in human liver microsomes assessed as compound metabolism after 20 mins incubation in presence of 1 mM NADPH; assay type: ADME; settings: microsomes, 20 min; procedure, shortened: as §2
[8] = tested on: Rattus norvegicus; assay: Ex vivo inhibition of platelet aggregation in po dosed Sprague-Dawley rat after 2 hrs; assay type: functional
Procedure, shortened: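 Oral gavage in male Sprague−Dawley rats (250−300 g, 6 per batch), vehicle 5% glucose water with 5% Cremophor and 3% glycofurol. Blood is collected 2 h after dosing from the abdominal aorta into 3.8% citrate under pentobarbital. PRP is prepared at 300g for 5 min. ADP-induced aggregation is quantified as the 6-min absorbance AUC, given as % inhibition.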

[9] = tested on: Rattus norvegicus; assay: Ex vivo inhibition of platelet aggregation in Sprague-Dawley rat at 10 mg/kg, po after 2 hrs; assay type: functional
Procedure, shortened: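 Male Sprague−Dawley rats (250−300 g), 6 per batch, are dosed by stomach tube at 10 mL/kg of a 1 mg/mL solution in 5% glucose water containing 5% Cremophor and 3% glycofurol. At 2 h, aortic blood is drawn into 3.8% citrate (1:9) under pentobarbital. PRP is prepared at 300g for 5 min. ADP aggregation is read as the 6-min absorbance AUC and expressed as % inhibition.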

[10] = tested on: Hepatocyte; assay: Intrinsic metabolic clearance in human hepatocytes measured per 10^6 cells after 24 hrs; assay type: ADME, cell-based
Procedure, shortened: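 Human hepatocytes incubated with compound for 24 h to measure in vitro metabolism. Clearance reported in mL·h⁻¹·(10⁶ hepatocytes)⁻¹.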

[11] = tested on: Hepatocyte; assay: Intrinsic metabolic clearance in human hepatocytes measured assessed as CYP3A4 contribution per 10^6 cells after 24 hrs; assay type: ADME, cell-based
[12] = Metabolic stability in mouse liver microsomes assessed as compound metabolism after 20 mins incubation in presence of 1 mM NADPH; assay type: ADME; settings: read-out: Drug metabolism
Procedure, shortened: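 Compound incubated with mouse hepatic microsomal fractions for 20 min with 1 mM NADPH. Read-out is % metabolism, meaning 100 minus % unchanged compound.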

[13] = as §1; assay type: ADME; settings: liver microsomes, read-out: Drug metabolism; procedure, shortened: as §2
[14] = as §3; assay type: ADME; settings: liver microsomes, read-out: Drug metabolism; procedure, shortened: as §2

Sequence of P2Y purinoceptor 12 (Q9H244 whole entry): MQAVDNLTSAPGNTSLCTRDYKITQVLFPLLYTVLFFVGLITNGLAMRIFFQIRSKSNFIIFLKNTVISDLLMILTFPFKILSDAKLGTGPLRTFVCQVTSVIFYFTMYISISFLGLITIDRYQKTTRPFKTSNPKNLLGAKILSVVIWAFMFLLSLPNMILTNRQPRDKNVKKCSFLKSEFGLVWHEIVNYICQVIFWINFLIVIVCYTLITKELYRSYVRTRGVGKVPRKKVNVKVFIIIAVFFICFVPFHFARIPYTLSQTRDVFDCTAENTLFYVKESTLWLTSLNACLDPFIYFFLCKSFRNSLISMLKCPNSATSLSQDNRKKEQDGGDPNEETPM

Structure (SMILES): CCCC(=O)c1cnn(-c2ccc(O)cc2)c1C
- Activity [1]: Non-toxic
- Activity [2]: Non-toxic

Structure (SMILES): CCCC(=O)c1cnn(-c2ccc(NC(=O)c3cn(CC(=O)N4CCN5CCN(C)C(=O)C5C4)c4ccc(Cl)cc34)cc2)c1C (single isomer, unassigned; 104)
- permeability [3]: 28 ×10⁻⁷ cm/s
- Drug metabolism [4]: 7%
- inhibition (INH) ([5]; 10 mg/kg): 61%
- IC50 [6]: 12 nM
- Drug metabolism [7]: 47%

Structure (SMILES): CC(=O)Oc1cc2c(s1)CCN(C(C(=O)C1CC1)c1ccccc1F)C2 (configuration not stated)
- ED50 [8]: 0.46 mg/kg

Structure (SMILES): CCCC(=O)c1cnn(-c2ccc(NC(=O)c3cn(CC(=O)N4CCN5CCN(C)C(=O)C5C4)c4ccc(Cl)cc34)cc2)c1C (single isomer, unassigned; 103) [listing 1 of 2 here]
- permeability [3]: 32 ×10⁻⁷ cm/s
- Drug metabolism [4]: 23%
- IC50 [6]: 7 nM
- Drug metabolism [7]: 52%
- inhibition (INH) ([9]; 10 mg/kg): 46%

Structure (SMILES): CCCC(=O)c1cnn(-c2ccc(N)nn2)c1C
- Activity [1]: Non-toxic
- Activity [2]: Non-toxic

- IC50 [6]: 82 nM
Structure (SMILES): CCCC(=O)c1cnn(-c2ccc(NC(=O)c3cn(CC(=O)N4CCN(C(C)C)CC4)c4ccc(C)cc34)cc2)c1C
- inhibition in vivo at 10 mg/kg ([9]; Rattus norvegicus, Sprague-Dawley, po, 2 h): 15%

Structure (SMILES): CCCC(=O)c1cnn(-c2ccc(NC(=O)c3cn(CC(=O)N4CCN5CCN(C)C(=O)C5C4)c4ccc(Cl)cc34)cc2)c1C (single isomer, unassigned; 103) [listing 2 of 2 here]
- inhibition [5]: inactive

Structure (SMILES): CCCC(=O)c1cnn(-c2ccc(N)c(C#N)c2)c1C
- Activity [1]: Non-toxic
- Activity [2]: Non-toxic

Structure (SMILES): CCCC(=O)c1cnn(-c2ccc3c(c2)OCCN3)c1C
- Activity [1]: Non-toxic
- Activity [2]: Non-toxic

Structure (SMILES): CCCC(=O)c1cnn(C2CCN(NC(=O)c3cn(CC(=O)N4CCN(C)CC4)c4ccc(Cl)cc34)CC2)c1C
- CLH [10]: 0.05 mL/h
- Activity [11]: 35%
- Papp [3]: 0.1 ×10⁻⁶ cm/s
- metabolised at 20 min [12]: 3%
- metabolised at 20 min [13]: 13%
- IC50 [6]: 7 nM
- ED50 [8]: 0.95 mg/kg
- inhibition [8]: Dose-dependent effect
- metabolised at 20 min [14]: 59%

- Papp [3]: 7.5 ×10⁻⁶ cm/s
- metabolised at 20 min [14]: 20%
Structure (SMILES): CCCSc1nc(N[C@@H]2C[C@H]2c2ccc(F)c(F)c2)c2nnn([C@@H]3C[C@H](OCCO)[C@@H](O)[C@H]3O)c2n1 [TICAGRELOR]
- ED50 [8]: 1.59 mg/kg

Structure (SMILES): CCCC(=O)c1cnn([C@H]2CC[C@H](NC(=O)c3cn(CC(=O)N4CCN(C)CC4)c4ccc(Cl)cc34)CC2)c1C
- CLH [10]: 0.171 mL/h
- Activity [11]: 64%
- Papp [3]: 0.1 ×10⁻⁶ cm/s
- metabolised at 20 min [12]: 11%
- metabolised at 20 min [13]: 32%
- IC50 [6]: 40 nM
- metabolised at 20 min [14]: 73%

Structure (SMILES): CCCC(=O)c1cnn(-c2ccc(N)c(C(=O)O)c2)c1C
- Activity [1]: Non-toxic
- Activity [2]: Non-toxic

Structure (SMILES): CCCC(=O)c1cnn([C@H]2CC[C@H](N)CC2)c1C
- Activity [1]: Non-toxic

Structure (SMILES): CCCC(=O)c1cnn(-c2cnc(N)cn2)c1C
- Activity [1]: Non-toxic
- Activity [2]: Non-toxic

Structure (SMILES): CCCC(=O)c1cnn(-c2ccc(N)cn2)c1C
- Activity [1]: Non-toxic
- Activity [2]: Toxic

- Papp [3]: 0.2 ×10⁻⁶ cm/s
- metabolised at 20 min [13]: 17%
- IC50 [6]: 41 nM
- metabolised at 20 min [14]: 16%
Structure (SMILES): CCCC(=O)c1cnn(-c2ccc(NC(=O)c3cn(CC(=O)N4CCN(CCO)CC4)c4ccc(C)cc34)cc2)c1C

Structure (SMILES): COC(=O)[C@H](c1ccccc1Cl)N1CCc2sccc2C1 [CLOPIDOGREL]
- ED50 [8]: 2.6 mg/kg

- Papp [3]: 9.3 ×10⁻⁶ cm/s
- metabolised at 20 min [13]: 27%
- IC50 [6]: 19 nM
- metabolised at 20 min [14]: 64%
Structure (SMILES): CCCC(=O)c1cnn(-c2ccc(NC(=O)c3cn(CC(=O)N4CCN(CC(F)F)CC4)c4ccc(C)cc34)cc2)c1C
